This is an account of results in ChEMBL document CHEMBL4118021, “Studies of TAK1-centered polypharmacology with novel covalent TAK1 inhibitors” (Bioorg Med Chem, 2017).

In assay [1] the target is Signal recognition particle receptor subunit beta (Homo sapiens) (UniProt Q9Y5M8). The assay is described as follows: Binding affinity to SRPRB in human NCI-H358 cells at 1 uM by mass spectrometry based pull down assay. The format is cell-based.
Assay [2] addresses Aldehyde dehydrogenase X, mitochondrial (Homo sapiens) (UniProt P30837). As to the kind of experiment: Binding affinity to ALDH1B1 in human NCI-H358 cells at 1 uM by mass spectrometry based pull down assay. The format is cell-based. In outline: (§1)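 NCI-H23 or NCI-H358 cells were grown and lysed. Lysates were incubated overnight at 4 °C with 1 μM biotinylated covalent probe or DMSO, then pulled down on streptavidin beads. Proteins were run on polyacrylamide gels and stained with Coomassie. Bands were excised, digested and identified by mass spectrometry.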

Assay [3] has as its target tRNA (guanosine(18)-2'-O)-methyltransferase TARBP1 (Homo sapiens) (UniProt Q13395). As to the kind of experiment: Binding affinity to TARBP1 in human NCI-H358 cells at 1 uM by mass spectrometry based pull down assay. In kind it is cell-based.
The test system of a further assay is NCI-H23. The assay is described as follows: Binding affinity to PSMA3 in human NCI-H23 cells at 1 uM by mass spectrometry based pull down assay. The format is cell-based.
For assay [4], the target named is Glutamate--cysteine ligase catalytic subunit (Homo sapiens) (UniProt P48506). As to the kind of experiment: Binding affinity to GCLC in human NCI-H23 cells at 1 uM by mass spectrometry based pull down assay. The format is cell-based.
Assay [5] deals with Proteasome subunit beta type-6 (Homo sapiens) (UniProt P28072). The assay is described as follows: Binding affinity to PSMB6 in human NCI-H358 cells at 1 uM by mass spectrometry based pull down assay. In kind it is cell-based.
In assay [6] the target is T1, Dual specificity mitogen-activated protein kinase kinase 6 (Homo sapiens) (UniProt P52564).
T1 sequence (whole entry): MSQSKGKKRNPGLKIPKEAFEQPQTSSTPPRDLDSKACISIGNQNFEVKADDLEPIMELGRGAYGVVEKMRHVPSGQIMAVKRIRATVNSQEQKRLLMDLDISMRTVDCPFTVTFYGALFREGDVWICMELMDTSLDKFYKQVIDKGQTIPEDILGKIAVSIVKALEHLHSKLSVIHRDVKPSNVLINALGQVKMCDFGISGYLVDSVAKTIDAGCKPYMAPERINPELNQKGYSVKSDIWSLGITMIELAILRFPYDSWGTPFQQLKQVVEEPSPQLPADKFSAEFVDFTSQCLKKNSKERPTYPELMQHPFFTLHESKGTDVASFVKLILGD
The assay is described as follows: Binding affinity to MAP2K6 in human NCI-H358 cells at 1 uM by mass spectrometry based pull down assay. The format is cell-based.

For assay [7], the target named is Small ribosomal subunit protein uS7m (Homo sapiens) (UniProt Q9Y2R9). The assay is described as follows: Binding affinity to MRPS7 in human NCI-H23 cells at 1 uM by mass spectrometry based pull down assay. The format is cell-based.
For assay [8], the target named is Small ribosomal subunit protein mS23 (Homo sapiens) (UniProt Q9Y3D9). As to the kind of experiment: Binding affinity to MRPS23 in human NCI-H358 cells at 1 uM by mass spectrometry based pull down assay. The format is cell-based.
For assay [9], the target named is Hippocalcin-like protein 1 (Homo sapiens) (UniProt P37235). The assay is described as follows: Binding affinity to HPCAL1 in human NCI-H358 cells at 1 uM by mass spectrometry based pull down assay. In kind it is cell-based.
In assay [10] the target is Aminoacyl tRNA synthase complex-interacting multifunctional protein 1 (Homo sapiens) (UniProt Q12904). As to the kind of experiment: Binding affinity to AIMP1 in human NCI-H358 cells at 1 uM by mass spectrometry based pull down assay. In kind it is cell-based. In outline:
as §1

For assay [11], the target named is 80S Ribosome (Homo sapiens) (UniProt P08865+P42677+P62753+P15880+P23396+P61247+P62701+P22090+P46782+P62081+P62241+P46781+P46783+P62280+P25398+P62277+P62263+P62841+P62244+P62249+P08708+P62269+P39019+P60866+P63220+P62266+P62847+P62851+P62854+P62979+P62857+P62273+P62861+P39023+P36578+P46777+Q02878+P18124+P62424+P62917+P32969+P27635+P62906+P62913+P30050+P26373+P40429+P50914+P61313+P18621+Q07020+Q02543+P84098+P46778+P35268+P62829+P62750+P83731+P61254+P61353+P46776+P46779+P47914+P62888+P62899+P62910+P49207+P42766+P18077+Q9Y3U8+P83881+P61927+P61513+P63173+P62891+P62945+P05388+P05386). As to the kind of experiment: Binding affinity to RPS17 in human NCI-H358 cells at 1 uM by mass spectrometry based pull down assay. The format is cell-based.

Assay [12] concerns the target Protein disulfide-isomerase A4 (Homo sapiens) (UniProt P13667). The assay is described as follows: Binding affinity to PDIA4 in human NCI-H23 cells at 1 uM by mass spectrometry based pull down assay. The format is cell-based.
The target in assay [13] is Pigment epithelium-derived factor (Homo sapiens) (UniProt P36955). The assay is described as follows: Binding affinity to SERPINF1 in human NCI-H23 cells at 1 uM by mass spectrometry based pull down assay. The format is cell-based.
Assay [14] addresses AP-2 complex subunit alpha-1 (Homo sapiens) (UniProt O95782). The assay is described as follows: Binding affinity to AP2A1 in human NCI-H358 cells at 1 uM by mass spectrometry based pull down assay. The format is cell-based.
Assay [15] addresses Glycogen synthase kinase-3 alpha (Homo sapiens) (UniProt P49840). As to the kind of experiment: Binding affinity to GSK3A in human NCI-H358 cells at 1 uM by mass spectrometry based pull down assay. In kind it is cell-based.
Assay [16] concerns the target Thioredoxin reductase 1, cytoplasmic (Homo sapiens) (UniProt Q16881). The assay is described as follows: Binding affinity to TXNRD1 in human NCI-H358 cells at 1 uM by mass spectrometry based pull down assay. In kind it is cell-based.
Assay [17] deals with Inhibitor of nuclear factor kappa-B kinase subunit epsilon (Homo sapiens) (UniProt Q14164). As to the kind of experiment: Inhibition of IKKe in human SKCO1 cells at 1 uM after 4 hrs using biotin labeled DIKPGNIMR probe by mass-spectrometric analysis relative to control. In kind it is cell-based.
The target of assay [18] is Cyclin-dependent kinase-like 2 (Homo sapiens) (UniProt Q92772). As to the kind of experiment: Inhibition of human CDKL2 (1 to 327 residues) expressed in bacterial expression system assessed as enzyme activity at 10 uM by KINOMEScan assay relative to control. On the set-up: scale not given: the % may be the effect or the level left. In outline: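 In vitro ATP-site competition binding assay (KinomeScan) across a panel of 456 kinases. Compound was tested at 1 and 10 μM. The read-out is the binding inhibition score relative to control.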

Assay [19] has as its target Serine/threonine-protein kinase Nek1 (Homo sapiens) (UniProt Q96PY6). As to the kind of experiment: Inhibition of NEK1 in human SKCO1 cells at 1 uM after 4 hrs using biotin labeled DIKSQNIFLTK probe by mass-spectrometric analysis relative to control. In kind it is cell-based.

As a reminder, the inhibition is the relative decrease from the control value, in per cent.

Activity calls are given as the source filed them. The calls are words filed in the database; no cut-off is given here.

Chain of Glutamate--cysteine ligase catalytic subunit (Homo sapiens) (P48506 whole entry): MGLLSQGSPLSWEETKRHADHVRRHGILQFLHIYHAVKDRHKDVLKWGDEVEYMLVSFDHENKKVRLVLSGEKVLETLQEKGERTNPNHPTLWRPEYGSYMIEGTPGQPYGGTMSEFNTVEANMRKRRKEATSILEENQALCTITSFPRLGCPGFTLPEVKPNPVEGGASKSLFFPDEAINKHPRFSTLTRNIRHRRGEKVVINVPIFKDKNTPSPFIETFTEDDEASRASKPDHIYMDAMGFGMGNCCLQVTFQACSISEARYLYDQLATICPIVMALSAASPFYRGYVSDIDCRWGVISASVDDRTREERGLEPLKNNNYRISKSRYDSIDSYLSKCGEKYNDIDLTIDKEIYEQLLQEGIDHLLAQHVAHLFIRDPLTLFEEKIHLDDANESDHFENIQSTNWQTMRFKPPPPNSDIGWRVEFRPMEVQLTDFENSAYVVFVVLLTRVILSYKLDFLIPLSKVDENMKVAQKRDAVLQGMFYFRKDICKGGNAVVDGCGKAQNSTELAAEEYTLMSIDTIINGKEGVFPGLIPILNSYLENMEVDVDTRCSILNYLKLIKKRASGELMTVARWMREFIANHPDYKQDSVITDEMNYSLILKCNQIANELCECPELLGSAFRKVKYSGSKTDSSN
Chain of Aldehyde dehydrogenase X, mitochondrial (Homo sapiens) (P30837 whole entry): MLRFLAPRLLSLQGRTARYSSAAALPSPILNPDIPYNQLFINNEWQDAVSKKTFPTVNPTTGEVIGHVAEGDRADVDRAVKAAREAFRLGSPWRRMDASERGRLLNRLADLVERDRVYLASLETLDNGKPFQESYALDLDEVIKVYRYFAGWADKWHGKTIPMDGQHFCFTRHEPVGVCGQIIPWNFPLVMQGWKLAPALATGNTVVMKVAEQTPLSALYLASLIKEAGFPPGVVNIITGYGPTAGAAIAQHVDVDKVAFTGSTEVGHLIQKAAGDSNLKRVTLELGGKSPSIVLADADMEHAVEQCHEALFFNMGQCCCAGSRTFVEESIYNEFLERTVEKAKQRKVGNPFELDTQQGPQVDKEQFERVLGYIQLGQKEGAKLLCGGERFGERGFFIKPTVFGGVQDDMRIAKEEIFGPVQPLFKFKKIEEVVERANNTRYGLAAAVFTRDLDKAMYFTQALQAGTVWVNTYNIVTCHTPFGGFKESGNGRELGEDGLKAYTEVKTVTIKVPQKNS
Chain of Serine/threonine-protein kinase Nek1 (Homo sapiens) (Q96PY6 whole entry): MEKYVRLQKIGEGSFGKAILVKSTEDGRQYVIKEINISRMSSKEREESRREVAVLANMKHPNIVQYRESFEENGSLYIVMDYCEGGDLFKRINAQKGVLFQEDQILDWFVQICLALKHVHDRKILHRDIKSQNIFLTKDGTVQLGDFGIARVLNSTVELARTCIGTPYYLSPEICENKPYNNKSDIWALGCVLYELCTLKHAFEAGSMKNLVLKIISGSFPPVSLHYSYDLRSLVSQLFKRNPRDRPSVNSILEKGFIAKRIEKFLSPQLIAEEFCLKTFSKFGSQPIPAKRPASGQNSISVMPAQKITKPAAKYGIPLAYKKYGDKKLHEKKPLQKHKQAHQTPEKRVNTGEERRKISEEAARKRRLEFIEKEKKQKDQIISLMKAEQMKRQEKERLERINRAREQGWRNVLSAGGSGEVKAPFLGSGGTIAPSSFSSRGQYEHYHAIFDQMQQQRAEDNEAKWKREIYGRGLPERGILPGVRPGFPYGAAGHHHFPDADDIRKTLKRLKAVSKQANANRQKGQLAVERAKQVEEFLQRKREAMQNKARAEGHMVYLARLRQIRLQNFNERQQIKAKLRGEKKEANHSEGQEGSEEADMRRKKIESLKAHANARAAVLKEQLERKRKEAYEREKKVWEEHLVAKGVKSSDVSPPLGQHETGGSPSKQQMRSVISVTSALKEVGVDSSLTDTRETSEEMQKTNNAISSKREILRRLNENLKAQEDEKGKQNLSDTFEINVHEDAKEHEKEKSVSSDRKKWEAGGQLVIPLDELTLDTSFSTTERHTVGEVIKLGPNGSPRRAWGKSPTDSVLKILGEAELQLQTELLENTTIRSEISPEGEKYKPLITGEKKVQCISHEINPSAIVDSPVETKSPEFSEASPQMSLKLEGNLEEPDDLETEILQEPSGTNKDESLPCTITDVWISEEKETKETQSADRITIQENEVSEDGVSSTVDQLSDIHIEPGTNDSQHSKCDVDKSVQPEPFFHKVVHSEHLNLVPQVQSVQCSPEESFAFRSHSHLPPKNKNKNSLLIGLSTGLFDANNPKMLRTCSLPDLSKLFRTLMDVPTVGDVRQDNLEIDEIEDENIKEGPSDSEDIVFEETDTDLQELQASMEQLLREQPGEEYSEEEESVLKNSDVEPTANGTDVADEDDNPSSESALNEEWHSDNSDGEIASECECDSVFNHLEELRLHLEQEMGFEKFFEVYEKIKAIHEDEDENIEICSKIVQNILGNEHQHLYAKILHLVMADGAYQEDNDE
Chain of AP-2 complex subunit alpha-1 (Homo sapiens) (O95782 whole entry, one chain of several): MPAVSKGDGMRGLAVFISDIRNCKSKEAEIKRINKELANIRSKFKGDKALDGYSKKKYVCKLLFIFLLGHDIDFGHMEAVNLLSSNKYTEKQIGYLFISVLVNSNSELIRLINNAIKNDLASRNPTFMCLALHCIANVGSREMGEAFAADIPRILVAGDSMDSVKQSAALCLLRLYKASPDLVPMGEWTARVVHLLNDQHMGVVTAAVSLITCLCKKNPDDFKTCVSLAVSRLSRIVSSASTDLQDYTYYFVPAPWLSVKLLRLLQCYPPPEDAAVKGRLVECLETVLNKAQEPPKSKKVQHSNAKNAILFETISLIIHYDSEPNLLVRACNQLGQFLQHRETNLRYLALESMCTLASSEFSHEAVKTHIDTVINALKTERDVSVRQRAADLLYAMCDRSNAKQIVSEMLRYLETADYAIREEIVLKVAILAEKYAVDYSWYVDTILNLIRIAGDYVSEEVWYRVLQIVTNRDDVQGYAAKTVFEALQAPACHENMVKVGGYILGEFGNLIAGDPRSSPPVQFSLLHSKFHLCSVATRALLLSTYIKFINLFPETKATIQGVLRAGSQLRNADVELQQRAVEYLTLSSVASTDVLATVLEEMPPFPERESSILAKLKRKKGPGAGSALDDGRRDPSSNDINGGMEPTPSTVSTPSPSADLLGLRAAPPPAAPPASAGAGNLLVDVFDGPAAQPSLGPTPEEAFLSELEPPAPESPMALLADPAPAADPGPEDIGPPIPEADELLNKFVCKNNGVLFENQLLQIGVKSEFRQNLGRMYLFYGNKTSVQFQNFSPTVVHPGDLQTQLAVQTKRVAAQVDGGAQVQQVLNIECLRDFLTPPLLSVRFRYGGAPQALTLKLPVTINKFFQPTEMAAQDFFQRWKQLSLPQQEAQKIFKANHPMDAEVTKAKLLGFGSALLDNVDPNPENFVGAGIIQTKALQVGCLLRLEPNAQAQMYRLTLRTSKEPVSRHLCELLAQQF
Chain of Pigment epithelium-derived factor (Homo sapiens) (P36955 whole entry): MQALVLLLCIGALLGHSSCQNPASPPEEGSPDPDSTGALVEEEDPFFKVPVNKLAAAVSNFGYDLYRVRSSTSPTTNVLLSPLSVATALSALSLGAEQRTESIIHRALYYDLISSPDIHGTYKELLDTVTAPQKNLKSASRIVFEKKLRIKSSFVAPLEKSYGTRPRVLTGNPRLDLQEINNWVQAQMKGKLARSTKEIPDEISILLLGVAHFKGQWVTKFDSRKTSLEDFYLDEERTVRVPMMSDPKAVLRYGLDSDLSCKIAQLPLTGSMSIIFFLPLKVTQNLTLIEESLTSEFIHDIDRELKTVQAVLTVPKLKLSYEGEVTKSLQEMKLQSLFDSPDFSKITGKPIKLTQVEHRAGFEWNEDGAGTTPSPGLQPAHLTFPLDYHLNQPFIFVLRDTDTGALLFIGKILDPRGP
Chain of Aminoacyl tRNA synthase complex-interacting multifunctional protein 1 (Homo sapiens) (Q12904 whole entry, one chain of several): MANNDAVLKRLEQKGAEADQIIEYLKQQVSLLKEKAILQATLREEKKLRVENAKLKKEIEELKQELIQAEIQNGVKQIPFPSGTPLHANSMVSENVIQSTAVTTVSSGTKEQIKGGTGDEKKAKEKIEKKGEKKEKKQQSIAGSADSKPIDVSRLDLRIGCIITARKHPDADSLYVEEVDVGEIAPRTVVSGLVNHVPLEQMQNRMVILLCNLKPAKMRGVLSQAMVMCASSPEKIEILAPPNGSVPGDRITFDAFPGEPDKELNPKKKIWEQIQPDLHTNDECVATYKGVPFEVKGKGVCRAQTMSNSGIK
Chain of Proteasome subunit beta type-6 (Homo sapiens) (P28072 whole entry): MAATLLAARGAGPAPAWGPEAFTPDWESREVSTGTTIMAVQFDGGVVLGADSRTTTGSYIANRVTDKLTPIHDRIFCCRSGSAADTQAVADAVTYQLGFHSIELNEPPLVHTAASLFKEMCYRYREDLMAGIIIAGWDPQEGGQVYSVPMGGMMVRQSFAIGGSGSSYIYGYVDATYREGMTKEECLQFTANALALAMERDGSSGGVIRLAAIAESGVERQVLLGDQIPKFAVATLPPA
Chain of Protein disulfide-isomerase A4 (Homo sapiens) (P13667 whole entry): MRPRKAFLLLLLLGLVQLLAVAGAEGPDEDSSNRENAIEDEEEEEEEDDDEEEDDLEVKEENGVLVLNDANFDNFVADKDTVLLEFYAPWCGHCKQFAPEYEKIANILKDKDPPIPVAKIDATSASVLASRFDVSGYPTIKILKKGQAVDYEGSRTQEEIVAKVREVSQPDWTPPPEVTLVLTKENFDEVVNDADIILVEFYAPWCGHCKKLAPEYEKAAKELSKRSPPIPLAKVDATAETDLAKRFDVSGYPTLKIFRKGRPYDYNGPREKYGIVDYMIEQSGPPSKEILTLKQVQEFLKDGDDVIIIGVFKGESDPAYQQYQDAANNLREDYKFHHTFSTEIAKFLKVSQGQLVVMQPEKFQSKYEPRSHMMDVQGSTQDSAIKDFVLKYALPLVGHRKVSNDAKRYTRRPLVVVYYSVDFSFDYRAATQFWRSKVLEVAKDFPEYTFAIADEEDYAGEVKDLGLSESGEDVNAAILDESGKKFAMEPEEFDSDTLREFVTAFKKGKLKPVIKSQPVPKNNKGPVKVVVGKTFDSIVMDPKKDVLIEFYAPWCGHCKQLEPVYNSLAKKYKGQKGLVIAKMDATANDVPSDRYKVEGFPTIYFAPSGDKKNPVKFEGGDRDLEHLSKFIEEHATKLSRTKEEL

As to `C=CC(=O)Nc1ccccc1Nc1nc(Nc2ccc(N3CCN(CCOCCOCCOCCNC(=O)CCCC[C@@H]4SC[C@@H]5NC(=O)N[C@@H]54)CC3)cc2)ncc1Cl`, the result (in assay [1]; in assay [2]; in assay [3]; in the assay on NCI-H23; in assay [4]; in [5]) was Active. The result in [6], in assay [7], in [8], in [9], in [10] and in assay [11] was Active. The result in assay [12], in assay [13], in assay [14], in assay [15] and in assay [16] was Active.

For `C=CC(=O)Nc1ccccc1Nc1nc(Nc2ccc(N3CCN(C)CC3)cc2)ncc1Cl`, the inhibition in assay [17] is 59.3%.

Consider `COc1cc(O)c2c(c1)/C=C/C[C@H](O)[C@H](O)C(=O)/C=C\C[C@H](C)OC2=O`, for which the Activity in [18] is 8.6%.

Consider `C=CC(=O)Nc1ccccc1Oc1nc(Nc2cnn(CCOC)c2)ncc1Cl`, for which the inhibition in assay [19] was -7.4%.
